ChEMBL document CHEMBL3425508, “Discovery of potent hexapeptide agonists to human neuromedin u receptor 1 and identification of their serum metabolites” (ACS Med Chem Lett, 2015)
The source made the active and inactive calls. The rule behind the calls is not given here. Non-standard residues stand in square brackets, D forms with d. Residues, ends and D or L forms follow the SMILES beside them. *: point of attachment. Propanoyl(3-(3-pyridyl)) = O=C(CCc1cccnc1)*; Phe(4-F) = N[C@@H](Cc1ccc(F)cc1)C(=O)O; 2Nal = N[C@@H](Cc1ccc2ccccc2c1)C(=O)O; Acetyl(2-thienyl) = O=C(Cc1cccs1)*; Hydrocinnamoyl = O=C(CCc1ccccc1)*; 2Thi = N[C@@H](Cc1cccs1)C(=O)O; X1 = O=C(CCc1cccs1)*

Experiments:
Serum [1] = experiment: Drug degradation in 25% human serum at 1 mM at 37 degC by RP-HPLC method; assay type: ADME, cell-free; conditions: 1000 µM, TDE = time-dependent effect
Neuromedin-U receptor 2 [2] = target: T1, Neuromedin-U receptor 2 (Homo sapiens, UniProt Q9GZQ4); experiment: Intrinsic agonist activity at human NMUR2 expressed in CHO cells assessed as intracellular calcium flux at by Fluo-4 AM dye based fluorometric imaging method; assay type: functional, cell-based
T1 sequence (Q9GZQ4 whole entry): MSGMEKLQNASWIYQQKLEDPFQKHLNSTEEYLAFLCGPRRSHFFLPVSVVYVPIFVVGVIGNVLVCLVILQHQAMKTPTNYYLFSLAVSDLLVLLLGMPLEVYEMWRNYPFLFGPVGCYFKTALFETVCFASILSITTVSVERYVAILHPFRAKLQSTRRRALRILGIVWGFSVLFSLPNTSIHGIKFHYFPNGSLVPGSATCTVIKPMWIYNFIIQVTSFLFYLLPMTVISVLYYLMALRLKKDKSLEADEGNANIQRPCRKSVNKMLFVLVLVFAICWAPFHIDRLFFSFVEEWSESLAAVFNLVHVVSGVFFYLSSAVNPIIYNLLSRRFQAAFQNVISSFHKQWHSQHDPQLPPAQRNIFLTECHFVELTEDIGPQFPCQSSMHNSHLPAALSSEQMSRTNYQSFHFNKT
How it was run: (§1)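 Dose–response Ca2+ mobilization in CHO cells stably expressing human NMUR1 or NMUR2. Peptides run at 10^-12–10^-6 M with hNMU as reference. EC50 and intrinsic activity derived from the curves. Triplicate determinations.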

Serum [3] = experiment: Drug metabolism in 25% rat serum assessed as cleavage at Phe(2)-Arg(3) site at 1 mM at 37 degC by RP-HPLC method; assay type: ADME, cell-free; conditions: 1000 µM
How it was run: (§2)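 Peptides incubated in 25% rat serum at 37 °C and sampled over time (10, 30, 60 min). Samples extracted on Sep-Pak C18 cartridges and analysed by C18 RP-HPLC with UV detection at 220 nm. Metabolites identified by mass spectrometry. Recovery of intact peptide measured at 10 or 60 min, in triplicate.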

[4] = Drug metabolism in 25% rat serum assessed as drug recovery at 1 mM incubated for 10 mins at 37 degC by RP-HPLC method; assay type: ADME, cell-free; conditions: read-out: Drug recovery; how it was run: as §2
Neuromedin-U receptor 2 [5] = target: T1, Neuromedin-U receptor 2; experiment: Agonist activity at human NMUR2 expressed in CHO cells assessed as intracellular calcium flux at 1 and 10 nM by Fluo-4 AM dye based fluorometric imaging method relative to 1000 nM human neuromedin U; assay type: functional, cell-based
[6] = target: T2, Neuromedin-U receptor 1 (Homo sapiens) (UniProt Q9HB89); experiment: Agonist activity at human NMUR1 expressed in CHO cells assessed as intracellular calcium flux at 1 and 10 nM by Fluo-4 AM dye based fluorometric imaging method relative to 1000 nM human neuromedin U; assay type: functional, cell-based
T2 sequence (whole entry): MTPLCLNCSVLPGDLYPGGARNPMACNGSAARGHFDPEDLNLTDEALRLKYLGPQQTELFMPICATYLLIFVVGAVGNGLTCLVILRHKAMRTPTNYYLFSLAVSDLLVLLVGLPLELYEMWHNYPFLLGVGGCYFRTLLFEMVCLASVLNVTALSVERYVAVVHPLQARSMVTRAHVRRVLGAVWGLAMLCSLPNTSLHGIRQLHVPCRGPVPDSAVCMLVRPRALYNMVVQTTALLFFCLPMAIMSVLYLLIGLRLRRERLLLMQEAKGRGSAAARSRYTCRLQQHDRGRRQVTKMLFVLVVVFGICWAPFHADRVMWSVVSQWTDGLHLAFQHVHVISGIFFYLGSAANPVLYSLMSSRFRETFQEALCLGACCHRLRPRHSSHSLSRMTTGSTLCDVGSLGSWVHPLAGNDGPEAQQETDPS

Neuromedin-U receptor 1 = target: T3, Neuromedin-U receptor 1 (Homo sapiens, UniProt Q9HB89); experiment: Agonist activity at human NMUR1 expressed in CHO cells assessed as intracellular calcium flux at by Fluo-4 AM dye based fluorometric imaging method; assay type: functional, cell-based; how it was run: as §1
T3 sequence (Q9HB89 whole entry): T2 sequence (whole entry)

Neuromedin-U receptor 2 [7] = target: T1, Neuromedin-U receptor 2; experiment: Agonist activity at human NMUR2 expressed in CHO cells assessed as intracellular calcium flux at by Fluo-4 AM dye based fluorometric imaging method; assay type: functional, cell-based; how it was run: as §1
[8] = target: T2, Neuromedin-U receptor 1 (Homo sapiens); experiment: Intrinsic agonist activity at human NMUR1 expressed in CHO cells assessed as intracellular calcium flux at by Fluo-4 AM dye based fluorometric imaging method; assay type: functional, cell-based; how it was run: as §1
Serum [9] = experiment: Drug metabolism in 25% rat serum assessed as cleavage at Arg(5)-Asn(6) site at 1 mM at 37 degC by RP-HPLC method; assay type: ADME, cell-free; conditions: 1000 µM; how it was run: as §2
Serum [10] = experiment: Drug level in 25% rat serum treated with 1 mM (S)-2-((S)-2-((S)-1-((6S,9S,12S)-12-((1H-indol-3-yl)methyl)-1-amino-9-benzyl-1-imino-8,11,14-trioxo-15-(thiophen-2-yl)-2,7,10,13-tetraazapentadecanecarbonyl)pyrrolidine-2-carboxamido)-5-guanidinopentanamido)succinamide assessed as compound formation at 37 degC by RP-HPLC method; assay type: ADME, cell-free; how it was run: as §2

Compound	Activity (Neuromedin-U receptor 2 [5])	Activity [6]	further results
N=C(N)NCCC[C@H](NC(=O)[C@@H]1CCCN1C(=O)[C@H](CCCNC(=N)N)NC(=O)[C@H](Cc1ccc(F)cc1)NC(=O)[C@H](Cc1c[nH]c2ccccc12)NC(=O)Cc1cccs1)C(=O)N[C@@H](CC(N)=O)C(N)=O ({Acetyl(2-thienyl)}-W[Phe(4-F)]RPRN-NH2)	Active	Active	Drug degradation (Serum [1]): tde; Intrinsic activity (Neuromedin-U receptor 2 [2]): 82%; Drug metabolism (Serum [3]): metabolite_detected; remaining at 10 min, 1000 µM [4]: 42.7%; EC50 (Neuromedin-U receptor 1): 0.083 nM; EC50 (Neuromedin-U receptor 2 [7]): 2.6 nM; Intrinsic activity [8]: 95%; Drug metabolism (Serum [9]): metabolite_detected
Ac-FFRPRN-NH2	inactive	inactive	
N=C(N)NCCC[C@H](NC(=O)[C@@H]1CCCN1C(=O)[C@H](CCCNC(=N)N)NC(=O)[C@H](Cc1ccccc1)NC(=O)[C@H](Cc1ccc2ccccc2c1)NC(=O)CCc1cccnc1)C(=O)N[C@@H](CC(N)=O)C(N)=O ({Propanoyl(3-(3-pyridyl))}-[2Nal]FRPRN-NH2)	Active		
N=C(N)NCCC[C@H](NC(=O)[C@@H]1CCCN1C(=O)[C@H](CCCNC(=N)N)NC(=O)[C@H](Cc1cccs1)NC(=O)[C@H](Cc1c[nH]c2ccccc12)NC(=O)Cc1cccs1)C(=O)N[C@@H](CC(N)=O)C(N)=O ({Acetyl(2-thienyl)}-W[2Thi]RPRN-NH2)	Active	Active	
H-FLFRPRN-NH2			Drug metabolism (Serum [3]): metabolite_notdetected; remaining at 10 min, 1000 µM [4]: 37%; Drug metabolism (Serum [9]): metabolite_notdetected
N=C(N)NCCC[C@H](NC(=O)[C@@H]1CCCN1C(=O)[C@H](CCCNC(=N)N)NC(=O)[C@H](Cc1ccccc1)NC(=O)[C@H](Cc1ccccc1)NC(=O)CCc1cccs1)C(=O)N[C@@H](CC(N)=O)C(N)=O (X1-FFRPRN-NH2)	Active	Active	
O=C(Cc1cccs1)N[C@@H](Cc1c[nH]c2ccccc12)C(=O)N[C@@H](Cc1ccccc1)C(=O)O			Drug metabolism (Serum [10]): metabolite_detected
N=C(N)NCCC[C@H](NC(=O)[C@@H]1CCCN1C(=O)[C@H](CCCNC(=N)N)NC(=O)[C@H](Cc1ccccc1)NC(=O)[C@H](Cc1ccccc1)NC(=O)CCc1cccnc1)C(=O)N[C@@H](CC(N)=O)C(N)=O ({Propanoyl(3-(3-pyridyl))}-FFRPRN-NH2)	Active	Active	
N=C(N)NCCC[C@H](NC(=O)[C@@H]1CCCN1C(=O)[C@H](CCCNC(=N)N)NC(=O)[C@H](Cc1ccccc1)NC(=O)[C@H](Cc1ccccc1)NC(=O)CCc1ccccc1)C(=O)N[C@@H](CC(N)=O)C(N)=O (Hydrocinnamoyl-FFRPRN-NH2)	inactive	inactive	
N=C(N)NCCC[C@H](NC(=O)[C@@H]1CCCN1C(=O)[C@H](CCCNC(=N)N)NC(=O)[C@H](Cc1ccccc1)NC(=O)[C@H](Cc1ccccc1)NC(=O)Cc1cccs1)C(=O)N[C@@H](CC(N)=O)C(N)=O ({Acetyl(2-thienyl)}-FFRPRN-NH2)	Active	Active	
